Laboratory results from ChEMBL document CHEMBL3861956, “Lignans from the Australian Endemic Plant Austrobaileya scandens” (J Nat Prod, 2016).

Key:
[1] = Antiproliferative activity against human PC3 cells after 72 hrs by Alamar Blue assay; conditions: PC-3, 72 h
[2] = system: PC-3; assay: Induction of apoptosis in human PC3 cells assessed as increase in cell size after 72 hrs by Hoechst 33342/mitotracker deep red/cellmask plasma membrane probe-based fluorescence microscopy; assay type: functional
How it was run: (§1)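 PC3 cells seeded at 2000/well onto compound, grown 72 h at 37 °C, 5% CO2. Stained 30 min at 37 °C with Hoechst 33342 (1/1000), 1 μM MitoTracker Deep Red and CellMask plasma membrane (1/1000), then PBS wash. Automated wide-field imaging at 20×, 25 fields/well. Nuclei segmented by Hoechst, cytoplasm by CellMask, border cells excluded. Results normalized to DMSO; at least two experiments.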

[3] = system: PC-3; assay: Induction of apoptosis in human PC3 cells assessed as appearance of rounded cells after 72 hrs by Hoechst 33342/mitotracker deep red/cellmask plasma membrane probe-based fluorescence microscopy; assay type: functional, cell-based
How it was run: as §1

[4] = system: PC-3; assay: Induction of apoptosis in human PC3 cells assessed as increase in cell area after 72 hrs by Hoechst 33342/mitotracker deep red/cellmask plasma membrane probe-based fluorescence microscopy; assay type: functional
How it was run: as §1

[5] = system: PC-3; assay: Induction of apoptosis in human PC3 cells assessed as increase in mitochondrial area after 72 hrs by Hoechst 33342/mitotracker deep red/cellmask plasma membrane probe-based fluorescence microscopy; assay type: functional, cell-based
How it was run: as §1

[6] = system: PC-3; assay: Induction of apoptosis in human PC3 cells assessed as increase in nuclear intensity after 72 hrs by Hoechst 33342/mitotracker deep red/cellmask plasma membrane probe-based fluorescence microscopy; assay type: functional, cell-based
How it was run: as §1

[7] = system: PC-3; assay: Induction of apoptosis in human PC3 cells assessed as increase in mitochondrial intensity after 72 hrs by Hoechst 33342/mitotracker deep red/cellmask plasma membrane probe-based fluorescence microscopy; assay type: functional, cell-based
How it was run: as §1

[8] = system: PC-3; assay: Induction of apoptosis in human PC3 cells assessed as chromatin condensation after 72 hrs by Hoechst 33342/mitotracker deep red/cellmask plasma membrane probe-based fluorescence microscopy; assay type: functional, cell-based
How it was run: as §1

[9] = system: PC-3; assay: Induction of apoptosis in human PC3 cells assessed as appearance of aggregated mitochondrial texture after 72 hrs by Hoechst 33342/mitotracker deep red/cellmask plasma membrane probe-based fluorescence microscopy; assay type: functional, cell-based
How it was run: as §1

[10] = Cell cycle arrest in human PC3 cells assessed as accumulation at G0/G1 phase at 0.1 uM after 24 hrs by propidium iodide staining-based flow cytometric method (reference value: 75.3 +/- 1.8%); assay type: functional; conditions: PC-3
How it was run: (§2)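 PC3 cells exposed 24 h to 0 (DMSO only), 0.1, 0.3 or 1 μM. Cells collected, washed in ice-cold PBS, fixed in 70% EtOH at −20 °C for 16 h. Stained 20 min at room temperature with 0.1% Triton X-100, 0.2 mg RNaseA and 2 μL PI (1 mg/mL) in 1 mL, then flow cytometry. Phase distribution fitted by ModFit.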

[11] = Cell cycle arrest in human PC3 cells assessed as accumulation at S phase at 0.1 uM after 24 hrs by propidium iodide staining-based flow cytometric method (reference value: 15.8 +/- 0.3%); assay type: functional; conditions: PC-3
How it was run: as §2

[12] = Cell cycle arrest in human PC3 cells assessed as accumulation at G2/M phase at 0.1 uM after 24 hrs by propidium iodide staining-based flow cytometric method (reference value: 8.9 +/- 1.5%); assay type: functional; conditions: PC-3
How it was run: as §2

[13] = Cell cycle arrest in human PC3 cells assessed as accumulation at G0/G1 phase at 0.3 uM after 24 hrs by propidium iodide staining-based flow cytometric method (reference value: 75.3 +/- 1.8%); assay type: functional; conditions: PC-3
How it was run: as §2

[14] = Cell cycle arrest in human PC3 cells assessed as accumulation at S phase at 0.3 uM after 24 hrs by propidium iodide staining-based flow cytometric method (reference value: 15.8 +/- 0.3%); assay type: functional; conditions: PC-3
How it was run: as §2

[15] = Cell cycle arrest in human PC3 cells assessed as accumulation at G2/M phase at 0.3 uM after 24 hrs by propidium iodide staining-based flow cytometric method (reference value: 8.9 +/- 1.5%); assay type: functional; conditions: PC-3
How it was run: as §2

[16] = Cell cycle arrest in human PC3 cells assessed as accumulation at G0/G1 phase at 1 uM after 24 hrs by propidium iodide staining-based flow cytometric method (reference value: 75.3 +/- 1.8%); assay type: functional; conditions: PC-3
How it was run: as §2

[17] = Cell cycle arrest in human PC3 cells assessed as accumulation at S phase at 1 uM after 24 hrs by propidium iodide staining-based flow cytometric method (reference value: 15.8 +/- 0.3%); assay type: functional; conditions: PC-3
How it was run: as §2

[18] = Cell cycle arrest in human PC3 cells assessed as accumulation at G2/M phase at 1 uM after 24 hrs by propidium iodide staining-based flow cytometric method (reference value: 8.9 +/- 1.5%); assay type: functional; conditions: PC-3
How it was run: as §2

[19] = Antiproliferative activity against human PC3 cells at 10 uM after 72 hrs by Alamar Blue assay relative to control; conditions: PC-3, 72 h

COc1cc([C@@H]2c3cc4c(cc3C[C@H]3COC(=O)[C@@H]32)OCO4)cc2c1OCO2 [AUSTROBAILIGNAN 1]
IC50 [1]: 50 nM

COc1cc([C@@H]2c3cc4c(cc3C[C@@H](C)[C@@H]2C)OCO4)cc(OC)c1OC
IC50 [1]: 823 nM

COc1cc([C@@H]2c3cc4c(c(OC)c3C[C@H]3COC(=O)[C@@H]32)OCO4)cc2c1OCO2
IC50 [1]: 47 nM

COc1cc([C@@H]2c3cc4c(cc3C[C@@H](C)[C@@H]2C)OCO4)cc2c1OCO2
IC50 [1]: 2060 nM

COc1cc([C@@H]2c3cc4c(cc3C[C@@H](C)[C@@H]2C(=O)O)OCO4)cc2c1OCO2
IC50 [1]: 1630 nM

CC(=O)O[C@H]1C(=O)[C@@]2(C)[C@H]([C@H](OC(=O)c3ccccc3)[C@]3(O)C[C@H](OC(=O)[C@H](O)[C@@H](NC(=O)c4ccccc4)c4ccccc4)C(C)=C1C3(C)C)[C@]1(OC(C)=O)CO[C@@H]1C[C@@H]2O [PACLITAXEL]
IC50 [1]: 2 nM

COc1cc([C@@H]2c3cc4c(cc3C[C@H]3COC(=O)[C@@H]32)OCO4)cc(OC)c1OC [DESOXYPODOPHYLLOTOXIN]
IC50 [1]: 18 nM

COc1cc([C@@H]2O[C@H](c3ccc4c(c3)OCO4)[C@@H](C)[C@@H]2C)ccc1O
IC50 [1]: 5110 nM

COc1cc(C(=O)O[C@@H](c2ccc3c(c2)OCO3)[C@H](C)C(C)=O)ccc1O
Activity [2]: Dose-dependent effect
Activity [3]: Dose-dependent effect
Activity [4]: Dose-dependent effect
Activity [5]: Dose-dependent effect
Activity [6]: Dose-dependent effect
Activity [7]: Dose-dependent effect
Activity [8]: Dose-dependent effect
Activity [9]: Dose-dependent effect
Activity [10]: 62.6%
Activity [11]: 27.5%
Activity [12]: 9.9%
Activity [13]: 63.4%
Activity [14]: 32.2%
Activity [15]: 4.4%
Activity [16]: 61.1%
Activity [17]: 35.1%
Activity [18]: 3.8%
IC50 [1]: 1910 nM

C[C@H]1[C@H](C)C(=O)O[C@@H]1c1ccc2c(c1)OCO2
inhibition at 10 µM [19]: 15%

COc1cc([C@@H]2c3cc4c(c(OC)c3C[C@H]3COC(=O)[C@@H]32)OCO4)cc(OC)c1OC
IC50 [1]: 16 nM

C[C@H](Cc1ccc2c(c1)OCO2)[C@H](C)Cc1ccc2c(c1)OCO2
inhibition at 10 µM [19]: 27%

COc1cc(C(c2ccc(O)c(OC)c2)[C@@H](C)[C@H](C)CO)ccc1O
IC50 [1]: 6360 nM
